One may read the EC50 as the concentration that produces a half-maximal response.

The record followed here is ChEMBL document CHEMBL4024789, “Neutral Porphyrin Derivative Exerts Anticancer Activity by Targeting Cellular Topoisomerase I (Top1) and Promotes Apoptotic Cell Death without Stabilizing Top1-DNA Cleavage Complexes” (J Med Chem, 2018).

The target of experiment [1] is T1, DNA topoisomerase 1 (Homo sapiens, UniProt P11387).
T1 sequence (P11387 whole entry): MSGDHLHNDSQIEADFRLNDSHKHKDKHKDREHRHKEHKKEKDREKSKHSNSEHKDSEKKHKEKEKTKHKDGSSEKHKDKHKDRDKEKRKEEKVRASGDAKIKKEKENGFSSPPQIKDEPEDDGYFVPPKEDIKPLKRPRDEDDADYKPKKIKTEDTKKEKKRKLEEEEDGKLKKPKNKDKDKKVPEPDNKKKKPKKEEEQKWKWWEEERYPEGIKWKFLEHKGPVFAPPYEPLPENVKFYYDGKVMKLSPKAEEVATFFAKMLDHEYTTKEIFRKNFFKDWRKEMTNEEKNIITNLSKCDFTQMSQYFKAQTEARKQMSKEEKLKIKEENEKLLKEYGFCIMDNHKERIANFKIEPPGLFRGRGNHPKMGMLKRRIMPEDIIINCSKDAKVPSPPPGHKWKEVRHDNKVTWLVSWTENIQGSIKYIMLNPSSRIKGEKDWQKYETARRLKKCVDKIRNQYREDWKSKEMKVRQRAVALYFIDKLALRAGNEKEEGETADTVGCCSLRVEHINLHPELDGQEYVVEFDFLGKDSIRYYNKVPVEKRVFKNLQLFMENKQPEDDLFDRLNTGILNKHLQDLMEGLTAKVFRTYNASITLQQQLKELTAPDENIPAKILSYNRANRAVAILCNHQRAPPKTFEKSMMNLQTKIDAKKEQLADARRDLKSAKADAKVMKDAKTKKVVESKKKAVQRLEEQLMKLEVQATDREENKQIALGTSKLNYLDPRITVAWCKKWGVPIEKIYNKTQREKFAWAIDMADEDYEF
The experiment can be described thus: Inhibition of recombinant human topoisomerase-1 expressed in baculovirus infected sf9 cells using supercoiled pBS SK(+) DNA as substrate preincubated for 5 mins followed by substrate addition measured after 15 mins by ethidium bromide staining based agarose gel electrophoresis method. The essentials:
(§1)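 Relaxation assay: 90 fmol supercoiled pBS (SK+) DNA with 30 fmol recombinant Top1 (Sf-9/baculovirus). Compound either preincubated with Top1 for 5 min before DNA addition, or added simultaneously with DNA; then 37 °C for 15 min. Vehicle 2% DMSO. Read on 1% agarose gel. EC50 from mean ± SD of three experiments.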

Experiment [2] has as its target T1, DNA topoisomerase 1. As to the kind of experiment: Inhibition of recombinant human topoisomerase-1 expressed in baculovirus infected sf9 cells using supercoiled pBS SK(+) DNA as substrate after 15 mins by ethidium bromide staining based agarose gel electrophoresis method. The method in brief: as §1
The test system of experiment [3] is Bacteria. As to the kind of experiment: Induction of relaxed pBluescript SK(+) DNA intercalation (unknown origin) assessed as negative supercoiling at 300 uM after 15 mins by agarose gel electrophoresis method. The method in brief: (§2)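 Top1 unwinding assay: excess Top1 first relaxes 50 fmol supercoiled pBS (SK+) DNA, then the relaxed DNA is incubated with compound at 50, 100 or 300 μM (m-AMSA and etoposide as references). Negative supercoiling read on agarose gel.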

Experiment [4] concerns Bacteria. The experiment can be described thus: Induction of relaxed pBluescript SK(+) DNA intercalation (unknown origin) assessed as negative supercoiling at 50 uM after 15 mins by agarose gel electrophoresis method. The method in brief: as §2

Active and inactive are the calls of the source. No cut-off for these calls is given here. A value given as a limit tells only on which side of the number the result lay.

Consider `Brc1ccc(-c2c3nc(c(-c4ccc(Br)cc4)c4ccc([nH]4)c(-c4ccncc4)c4nc(c(-c5ccncc5)c5ccc2[nH]5)C=C4)C=C3)cc1`, for which the 50% effective concentration (EC50) in experiment [1] and in experiment [2] was more than 50 µM throughout.
In the case of `COc1cc([C@@H]2c3cc4c(cc3[C@@H](O[C@@H]3O[C@@H]5CO[C@@H](C)O[C@H]5[C@H](O)[C@H]3O)[C@H]3COC(=O)[C@H]23)OCO4)cc(OC)c1O`, the outcome in experiment [3] was inactive.
For the compound `CN(C)c1ccc(-c2c3nc(c(-c4ccc(N(C)C)cc4)c4ccc([nH]4)c(-c4ccc(N(C)C)cc4)c4nc(c(-c5ccc(C(=O)O)cc5)c5ccc2[nH]5)C=C4)C=C3)cc1`, the EC50 was determined as 1.23 µM in experiment [1] and 1.97 µM in experiment [2].
On the same counts, the results for `C1=Cc2nc1c(-c1ccccc1)c1ccc([nH]1)c(-c1ccccc1)c1nc(c(-c3ccccc3)c3ccc([nH]3)c2-c2ccccc2)C=C1` are more than 50 µM and more than 50 µM.
For `Brc1ccc(-c2c3nc(c(-c4ccncc4)c4ccc([nH]4)c(-c4ccc(Br)cc4)c4nc(c(-c5ccncc5)c5ccc2[nH]5)C=C4)C=C3)cc1`, the EC50 in experiment [1] and in experiment [2] was more than 50 µM in each case.
With `O=C(O)c1ccc(-c2c3nc(c(-c4ccc(C(=O)O)cc4)c4ccc([nH]4)c(-c4ccc(C(=O)O)cc4)c4nc(c(-c5ccc(C(=O)O)cc5)c5ccc2[nH]5)C=C4)C=C3)cc1`, the EC50 in experiment [1] was determined as 0.563 µM; in experiment [2], 2.02 µM.
For `Nc1ccc(-c2ccc(-c3c4nc(c(-c5ccc(-c6ccc(N)cc6)cc5)c5ccc([nH]5)c(-c5ccncc5)c5nc(c(-c6ccncc6)c6ccc3[nH]6)C=C5)C=C4)cc2)cc1`, the EC50 came out at 63.4 µM in experiment [1] and 82.8 µM in experiment [2].
For the compound `Brc1ccc(-c2c3nc(c(-c4ccncc4)c4ccc([nH]4)c(-c4ccncc4)c4nc(c(-c5ccncc5)c5ccc2[nH]5)C=C4)C=C3)cc1`, the 50% effective concentration (EC50) in experiment [1] and in experiment [2] was more than 50 µM each time.
With `C1=Cc2nc1c(-c1ccncc1)c1ccc([nH]1)c(-c1ccncc1)c1nc(c(-c3ccncc3)c3ccc([nH]3)c2-c2ccncc2)C=C1`, the EC50 in experiment [1] and in experiment [2] was more than 50 µM in each case.
In the case of `COc1cc(NS(C)(=O)=O)ccc1Nc1c2ccccc2nc2ccccc12`, the outcome in experiment [4] was Active.
On to `Brc1ccc(-c2c3nc(c(-c4ccc(-c5ccncc5)cc4)c4ccc([nH]4)c(-c4ccc(Br)cc4)c4nc(c(-c5ccc(-c6ccncc6)cc5)c5ccc2[nH]5)C=C4)C=C3)cc1`, for which the EC50 in experiment [1] and in experiment [2] was more than 50 µM throughout.
